Blank lines part the entries; values can stand above or below the molecule they belong to.
Columns and labels:
[1] = target: T1, Proto-oncogene tyrosine-protein kinase Src (Homo sapiens, UniProt P12931); test: Binding affinity for Src SH2 domain in scintillation proximity binding assay (SPA)
[2] = target: T1, Proto-oncogene tyrosine-protein kinase Src; test: (§1) Binding affinity for Src protein tyrosine kinase SH2 domain using surface plasmon resonance (SPR) assay
[3] = target: T1, Proto-oncogene tyrosine-protein kinase Src; test: Binding affinity for Src protein tyrosine kinase SH2 domain using scintillation proximity binding assay (SPA)
[4] = target: T1, Proto-oncogene tyrosine-protein kinase Src; test: Binding affinity for Src SH2 domain in scintillation proximity binding assay (SPA) - inactive
[5] = target: T1, Proto-oncogene tyrosine-protein kinase Src; test: as §1; remark: listed apart in the source
Procedure, shortened: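 Surface plasmon resonance with human Src SH2 domain (aa 145–251), E. coli-expressed and purified by cation exchange and gel filtration. Ligands compete for binding; IC50 reported.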

[6] = target: T1, Proto-oncogene tyrosine-protein kinase Src; test: Binding affinity towards Src protein tyrosine kinase SH2 domain protein using scintillation proximity binding assay (SPA)
[7] = target: T1, Proto-oncogene tyrosine-protein kinase Src; test: Binding affinity towards Src protein tyrosine kinase SH2 domain using scintillation proximity binding assay (SPA)
[8] = target: T1, Proto-oncogene tyrosine-protein kinase Src; test: Binding affinity towards Src protein tyrosine kinase SH2 domain using surface plasmon resonance (SPR) assay

T1 sequence (P12931 2-536 limits assumed): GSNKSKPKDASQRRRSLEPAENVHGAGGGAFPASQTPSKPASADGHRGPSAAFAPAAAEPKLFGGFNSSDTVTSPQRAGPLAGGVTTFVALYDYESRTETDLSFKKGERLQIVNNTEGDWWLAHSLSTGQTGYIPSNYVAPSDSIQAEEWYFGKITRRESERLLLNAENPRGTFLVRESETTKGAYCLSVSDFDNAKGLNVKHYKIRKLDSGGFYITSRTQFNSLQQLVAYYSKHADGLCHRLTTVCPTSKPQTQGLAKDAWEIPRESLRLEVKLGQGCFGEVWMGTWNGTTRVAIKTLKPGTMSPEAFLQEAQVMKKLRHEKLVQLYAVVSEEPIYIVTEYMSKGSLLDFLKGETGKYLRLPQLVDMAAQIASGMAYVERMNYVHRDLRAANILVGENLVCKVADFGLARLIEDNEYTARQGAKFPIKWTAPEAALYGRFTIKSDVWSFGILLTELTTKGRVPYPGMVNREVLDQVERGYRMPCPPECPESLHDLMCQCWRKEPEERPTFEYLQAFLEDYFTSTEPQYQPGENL

- IC50 [4]: Not Active
SMILES: CC(CC(=O)O)(CC(=O)O)c1ccccc1

- IC50 [1]: 39 µM
SMILES: Cc1cc(C=O)c(OP(=O)(O)O)c(C=O)c1

- IC50 [7]: 192 µM
SMILES: O=C(O)C(c1ccccc1)S(=O)(=O)O (stereo not drawn)

- IC50 [7]: 100 µM
SMILES: Cc1ccc(C(C(=O)O)C(=O)O)c(COC=O)c1

- IC50 [1]: 600 µM
- IC50 [2]: 2100 µM
SMILES: O=Cc1cccc(OP(=O)(O)O)c1

- IC50 [4]: Not Active
SMILES: O=C(O)CC(CC(=O)O)c1ccccc1

- IC50 [4]: Not Active
SMILES: CCC(C(N)=O)(C(=O)O)c1ccccc1 (stereo not drawn) [PHENYLETHYLMALONAMIDE -]

- IC50 [4]: Not Active
SMILES: O=C(O)CC(C(=O)O)c1ccccc1 (stereo not drawn)

- IC50 [8]: 0.556 µM
SMILES: COC(=O)c1cc(C[C@H](NC(C)=O)C(=O)N[C@H]2CCCCN(Cc3ccc(-c4ccccc4)cc3)C2=O)ccc1C(C(=O)O)C(=O)O

- IC50 [8]: 0.007 µM
SMILES: COC(=O)c1cc(C[C@@H](NC(C)=O)C(=O)N[C@H]2CCCCN(Cc3ccc(-c4ccccc4)cc3)C2=O)ccc1C(C(=O)O)C(=O)O

- IC50 [4]: Not Active
SMILES: O=S(=O)(O)C(O)c1ccccc1 (stereo not drawn)

The next lines start with the molecule.

SMILES: Cc1ccc(CC(=O)O)c(C=O)c1
- IC50 [1]: 385 µM

SMILES: CC[C@H](C)[C@H](NC(=O)[C@H](CCC(=O)O)NC(=O)[C@H](CCC(=O)O)NC(=O)[C@H](Cc1ccc(OP(=O)(O)O)cc1)NC(C)=O)C(N)=O
- IC50 [1]: 0.15 µM
- IC50 [2]: 0.001 µM

SMILES: COc1cccc(C=O)c1OP(=O)(O)O
- IC50 [3]: 95 µM

SMILES: O=P(O)(O)Oc1ccccc1 [PHENYL DIHYDROGEN PHOSPHATE]
- IC50 [3]: 300 µM
- IC50 [2]: 5000 µM

SMILES: Cc1cc(C=O)cc(C)c1OP(=O)(O)O
- IC50 [5]: 5000 µM

SMILES: O=C(O)C(c1ccc(O)cc1)S(=O)(=O)O (stereo not drawn)
- IC50 [6]: 190 µM

SMILES: O=C(O)CC(CC(=O)O)(c1ccccc1)c1ccccc1
- IC50 [4]: Not Active

SMILES: O=Cc1ccccc1OP(=O)(O)O
- IC50 [1]: 80 µM
- IC50 [2]: 300 µM
